Measurements of several laboratories.
Protocols differ between the studies behind these lines.
Target: Aurora kinase C (AURKC, Homo sapiens, UniProt Q9UQB9)
One construct used (Q9UQB9 1-309): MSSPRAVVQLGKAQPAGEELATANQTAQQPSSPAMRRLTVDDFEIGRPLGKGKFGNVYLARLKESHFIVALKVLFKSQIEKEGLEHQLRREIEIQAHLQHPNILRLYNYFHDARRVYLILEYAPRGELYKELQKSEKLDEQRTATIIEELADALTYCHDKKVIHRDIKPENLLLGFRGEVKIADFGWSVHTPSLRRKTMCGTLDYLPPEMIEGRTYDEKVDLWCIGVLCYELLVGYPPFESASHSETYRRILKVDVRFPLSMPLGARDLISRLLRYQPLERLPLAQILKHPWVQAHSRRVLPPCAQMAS

For `CO[C@@H]1[C@H](N(C)C(=O)c2ccccc2)C[C@H]2O[C@]1(C)n1c3ccccc3c3c4c(c5c6ccccc6n2c5c31)C(=O)NC4`, the inhibition was 99% (enzyme activity; inhibitor; 1 µM).
The remaining binding of `COc1ccc2oc(-c3ccc4nc(N)oc4c3)c/c(=N\c3ccccc3NC(=O)CCN)c2c1` is reported as 106% (binding; 1 µM).
With `Cc1ccc(NC(=O)c2ccnc(C(F)(F)F)c2)cc1-c1cc(OCCO)nc(N2CCOCC2)c1` the remaining binding was 83% (binding; competition with immobilised ligand; 1 µM).
For `CC#CC(=O)N1CCC[C@H]1c1nc(-c2ccc(C(=O)Nc3ccccn3)cc2)c2c(N)nccn12`, the inhibition was 18% (enzyme activity; inhibitor; 1 µM).
`C[C@]1(O)CCCN(c2nc(Nc3ccc(S(=O)(=O)N[C@H]4CC[C@H](CN5CCN(c6ccc(C7CCC(=O)NC7=O)cc6F)CC5)CC4)cc3F)ncc2C(F)(F)F)C1` (stereo partly shown) gave a remaining binding of 97% (binding; competition with immobilised ligand; 1 µM).
For `COc1ccc2[nH]c3c4[nH]c5ccc(OC)cc5c4c4c(c3c2c1)C(=O)NC4=O`, the remaining binding was 17% (binding; competition with immobilised ligand; 1 µM).
`CCCCC(=O)Nc1ccc(-c2ccc3ncn(CCC)c(=O)c3c2)cn1` has a remaining binding of 83% (binding; competition with immobilised ligand; 0.5 µM).
`CNS(=O)(=O)c1ccc(Nc2ncc(C(F)(F)F)c(N3CCC[C@](C)(O)C3)n2)c(C)c1` has a remaining binding of 37% (binding; competition with immobilised ligand; 1 µM).
`C1=C/COCc2cc(ccc2OCCN2CCCC2)Nc2nccc(n2)-c2cccc(c2)COC/1` has a remaining binding of 96% (binding; 0.1 µM).
With `CC(C)S(=O)(=O)c1ccc2nccc(Nc3ccc4sc(C5CCCC5)nc4c3)c2c1` the activity vs control was 101% (enzyme activity; inhibitor; 1 µM).
